Reference: paper PMC8725320 (Biochimica et biophysica acta. Bioenergetics, 2021)
Several values for one entry are separate records, joined by “and”; a condition that tells them apart may be missing. Equal values may be shown once. Read-outs that look alike come from different tables or passages of the source.

Tests used:
Adenylate Kinase = Adenylate Kinase (Mus musculus, UniProt Q9WTP6); format: biochemical
[1] = tested on: Oxidative Phosphorylation; format: biochemical; details: human skeletal muscle mitochondria, glutamate + succinate, 20 μM AP5A, mean
Summary of the method: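 Isolated human skeletal muscle mitochondria, diluted in mannitol–sucrose buffer. Firefly luciferase ATP-accumulation assay at 25°C in KCl/MOPS medium at pH 7.0 with 5 mM MgCl2, 10 mM phosphate, glucose, EGTA, DTT and 0.2 g% BSA, plus 20 μM AP5A. ADP at eight levels from 0 to 125 μM (ΣADP). Started with 10 mM glutamate + 10 mM succinate. RLU read per minute over 7–10 min; at least duplicate.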

[2] = tested on: Oxidative Phosphorylation; format: biochemical, mouse
Summary of the method: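 Mouse liver, kidney, heart and skeletal muscle mitochondria were isolated and diluted in mannitol–sucrose buffer. Run at 25°C in KCl/MOPS medium at pH 7.0 with 5 mM MgCl2, 10 mM phosphate, 20 μM AP5A, luciferin and luciferase. Eight ADP levels from 0 to 125 μM; start with 10 mM glutamate + 10 mM succinate. Luminescence read each minute for 7–10 min against ATP standards; at least duplicate. ADP3− computed from ΣADP.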

Creatine Kinase = format: biochemical, mouse; details: 10 mM phosphocreatine, 20 μM AP5A, mean
Summary of the method: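 Creatine kinase pathway in isolated mouse tissue mitochondria. Started by adding 10 mM phosphocreatine, with 20 μM AP5A to block AK. Run at 25°C in pH 7.0 medium with 100 mM KCl, 50 mM MOPS, 5 mM MgCl2, 10 mM phosphate, D-luciferin and luciferase. ADP at eight concentrations from 0 to 125 μM. Luminescence read each minute over 7–10 min against ATP standard curves; at least duplicate.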

[3] = tested on: Oxidative Phosphorylation; assay: Polarography; format: biochemical; details: mouse skeletal muscle mitochondria, five preparations, creatine kinase clamp, 5 mM ATP, 37°C
Summary of the method: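 Mouse skeletal muscle mitochondria from five preparations, resuspended in mannitol-sucrose buffer, oxidised 10 mM glutamate + 10 mM succinate at 37°C. O2 consumption was recorded continuously. Steady-state ADP was clamped over a range by varying the phosphocreatine/creatine ratio, with 5 mM ATP and saturating creatine kinase. K0.5 was expressed as total ADP and as ADP3−.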

[4] = biological target: adenine nucleotide translocase (ANT); details: read-out: ANT-ADP dissociation constant, KdADP^3−; free ion ADP^3−; cited from earlier work
[5] = tested on: Oxidative Phosphorylation; details: cited from earlier work
[6] = biological target: adenine nucleotide translocase (ANT); assay: Carboxyatractyloside titration of OxPhos with Easson-Stedman analysis; format: biochemical; details: read-out: CAT-ANT Kd; human skeletal muscle mitochondria; Easson-Stedman equation; low [ADP] 6.25 and/or 12.5 μM; n=27
Summary of the method: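 Human skeletal muscle mitochondria, oxidising glutamate + succinate, were mixed with reaction mix containing 20 μM AP5A, one ADP level (6.25, 12.5 or 25 μM) and one of eight CAT levels (0–5.0 nM). After 5 min for binding, substrate was added to start the reaction. ATP output was followed by luciferase light at 25°C, at least in duplicate. The Easson-Steadman equation gave Kd and ANT concentration.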

[7] = mouse heart mitochondria, glutamate + succinate, 20 μM AP5A, mean
[8] = mouse kidney mitochondria, glutamate + succinate, 20 μM AP5A, mean
[9] = mouse liver mitochondria, glutamate + succinate, 20 μM AP5A, mean
[10] = mouse skeletal muscle mitochondria, glutamate + succinate, 20 μM AP5A, mean
[11] = mouse skeletal muscle mitochondria
[12] = mouse heart mitochondria, no AP5A, mean
[13] = mouse kidney mitochondria, no AP5A, mean
[14] = mouse skeletal muscle mitochondria, no AP5A, mean

For `Nc1ncnc2c1ncn2[C@@H]1O[C@H](COP(=O)(O)OP(=O)(O)OP(=O)(O)OP(=O)(O)OP(=O)(O)OC[C@H]2O[C@@H](n3cnc4c(N)ncnc43)[C@H](O)[C@@H]2O)[C@@H](O)[C@H]1O` [AP5A, diadenosine pentaphosphate, reference compound], the “AK activity in the presence of AP5A” value (Adenylate Kinase; AP5A present at 20 μM, Figure S-8a, S-8b) was “not detectable”.

For `Nc1ncnc2c1ncn2[C@@H]1O[C@H](COP(=O)(O)OP(=O)(O)O)[C@@H](O)[C@H]1O` [ADP], the Vmax [1] was 251.9 nmol/min/mg, the nH [1] was 1.16 and the K0.5ADP ([1]; ΣADP) was 11.1 ± 0.8 µM and 11.1 µM. The “K0.5ADP^3− for OxPhos, heart” value ([2]; mouse heart mitochondria, free ion ADP^3− calculated from ΣADP) was 1.9 μM and ~ 1.9 μM, the “Vmax, Oxidative Phosphorylation, Heart” value [2, 7] was 242.4 nmol ATP min^−1 mg^−1 and the “nH (Hill exponent), Oxidative Phosphorylation, Heart” value [2, 7] was 1.35. For the same molecule, the “K0.5ADP^3− for OxPhos, kidney” value ([2]; mouse kidney mitochondria, free ion ADP^3− calculated from ΣADP) was 1.9 μM and ~ 1.9 μM, the “Vmax, Oxidative Phosphorylation, Kidney” value [2, 8] was 109.9 nmol ATP min^−1 mg^−1 and the “nH (Hill exponent), Oxidative Phosphorylation, Kidney” value [2, 8] was 1.45. The “K0.5ADP, Oxidative Phosphorylation, Liver” value ([2]; mouse liver mitochondria, glutamate + succinate 10 mM + 10 mM, 20 μM AP5A, 25°C, pH 7.0, ΣADP, mean) was 22.3 µM, the “Vmax, Oxidative Phosphorylation, Liver” value [2, 9] was 59.9 nmol ATP min^−1 mg^−1 and the “nH (Hill exponent), Oxidative Phosphorylation, Liver” value [2, 9] was 1.33. The “K0.5ADP^3−, Luciferase” value ([2]; mouse skeletal muscle mitochondria, same five preparations, 25°C, free ion ADP^3−) was 1.9 ± 0.1 μM and 1.9 ^* μM, the “K0.5ADP (ΣADP), Luciferase” value ([2]; mouse skeletal muscle mitochondria, same five preparations, 25°C, glutamate + succinate) was 11.9 ± 0.6 µM and 11.9 µM and the “K0.5ADP^3− for OxPhos, skeletal muscle” value ([2]; mouse skeletal muscle mitochondria, free ion ADP^3− calculated from ΣADP) was 1.9 μM and ~ 1.9 μM. For the same molecule, the “K0.5ADP, Oxidative Phosphorylation, Muscle” value ([2]; mouse skeletal muscle mitochondria, glutamate + succinate, 20 μM AP5A, 25°C, pH 7.0, ΣADP, mean) was 11.9 µM, the “Vmax, Oxidative Phosphorylation, Muscle” value [2, 10] was 553.5 nmol ATP min^−1 mg^−1 and the “nH (Hill exponent), Oxidative Phosphorylation, Muscle” value [2, 10] was 1.19. For the same molecule, the “K0.5ADP, Creatine Kinase, Heart” value (Creatine Kinase; mouse heart mitochondria, 25°C, pH 7.0) was 24.4 µM, the “Vmax, Creatine Kinase, Heart” value (Creatine Kinase; mouse heart mitochondria) was 273.9 nmol ATP min^−1 mg^−1 and the “nH (Hill exponent), Creatine Kinase, Heart” value (Creatine Kinase; mouse heart mitochondria) was 1.00. The “K0.5ADP, Creatine Kinase, Kidney” value (Creatine Kinase; mouse kidney mitochondria, 25°C, pH 7.0) was 37.8 µM, the “Vmax, Creatine Kinase, Kidney” value (Creatine Kinase; mouse kidney mitochondria) was 28.7 nmol ATP min^−1 mg^−1 and the “nH (Hill exponent), Creatine Kinase, Kidney” value (Creatine Kinase; mouse kidney mitochondria) was 1.00. The “K0.5ADP, Creatine Kinase, Muscle” value (Creatine Kinase; mouse skeletal muscle mitochondria, 25°C, pH 7.0) was 36.3 µM, the “Vmax, Creatine Kinase, Muscle” value (Creatine Kinase; [11]) was 944.2 nmol ATP min^−1 mg^−1 and the “nH (Hill exponent), Creatine Kinase, Muscle” value (Creatine Kinase; [11]) was 1.07. For the same molecule, the “K0.5ADP^3−, Polarography” value ([3]; free ion ADP^3−) was 4.4 ± 0.4 µM and 4.4 µM, the “K0.5ADP (ΣADP), Polarography” value ([3]; glutamate + succinate) was 13.1 ± 1.3 µM and 13.1 µM and the Kd [4] was roughly 4 µM. The “K0.5ADP, Adenylate Kinase, Heart” value (Adenylate Kinase; mouse heart mitochondria, no AP5A, 25°C, pH 7.0, mean) was 54.9 µM, the “Vmax, Adenylate Kinase, Heart” value (Adenylate Kinase; [12]) was 30.2 nmol ATP min^−1 mg^−1 and the “nH (Hill exponent), Adenylate Kinase, Heart” value (Adenylate Kinase; [12]) was 1.85. For the same molecule, the “K0.5ADP, Adenylate Kinase, Kidney” value (Adenylate Kinase; mouse kidney mitochondria, no AP5A, 25°C, pH 7.0, mean) was 64.3 µM, the “Vmax, Adenylate Kinase, Kidney” value (Adenylate Kinase; [13]) was 102.3 nmol ATP min^−1 mg^−1 and the “nH (Hill exponent), Adenylate Kinase, Kidney” value (Adenylate Kinase; [13]) was 1.74. The “K0.5ADP, Adenylate Kinase, Liver” value (Adenylate Kinase; mouse liver mitochondria, no AP5A, 25°C, pH 7.0, mean) was 84.0 µM, the “nH (Hill exponent), Adenylate Kinase, Liver” value (Adenylate Kinase; mouse liver mitochondria, no AP5A, mean) was 1.53 and the “K0.5ADP, Adenylate Kinase, Muscle” value (Adenylate Kinase; mouse skeletal muscle mitochondria, no AP5A, 25°C, pH 7.0, mean) was 78.0 µM. The “Vmax, Adenylate Kinase, Muscle” value (Adenylate Kinase; [14]) was 25.7 nmol ATP min^−1 mg^−1, the “nH (Hill exponent), Adenylate Kinase, Muscle” value (Adenylate Kinase; [14]) was 1.68 and the “Hill exponent, nH, in vivo” value ([5]; in vivo OxPhos vs [ADP], sigmoidal relationship) was roughly 2.0. The “OxPhos K0.5ADP in vivo” value ([5]; intact contracting mammalian skeletal muscle, 31P-MRS) was 20 to 40 µM.

For `C=C1[C@@H]2CC[C@H]3[C@]4(C)C[C@H](O[C@@H]5O[C@H](CO)[C@@H](OS(=O)(=O)O)[C@H](OS(=O)(=O)O)[C@H]5OC(=O)CC(C)C)CC(C(=O)O)(C(=O)O)[C@H]4CC[C@]3(C2)[C@H]1O` [CAT, Carboxyatractyloside], the Kd [6] was 48 ± 2 pM.
